Reference: ChEMBL document CHEMBL3120094, “The survival times of malaria-infected mice are prolonged more by several new two-carbon-linked artemisinin-derived dimer carbamates than by the trioxane antimalarial drug artemether” (2014)

Experiments:
Format in all cases: functional
Plasmodium berghei [1] = assay: Antimalarial activity against Plasmodium berghei ANKA infected in C57BL/6J mouse assessed as parasitemia level at 5 mg/kg, po administered after 24 hrs post infection measured after 30 days in presence of 15 mg/kg of mefloquine hydrochloride relative to control
Plasmodium berghei [2] = assay: Antimalarial activity against Plasmodium berghei ANKA infected in C57BL/6J mouse assessed as decrease of parasitemia level at 5 mg/kg, po administered after 24 hrs post infection measured after 3 days in presence of 15 mg/kg of mefloquine hydrochloride relative to control; design: scale not given: the % may be the effect or the level left
Summary of the method: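 Male C57BL/6J mice, 5 weeks old and about 20 g, were infected with P. berghei ANKA (2 × 10⁷ parasitized erythrocytes). At 24 h they got one 200 μL oral dose: 5 mg/kg trioxane plus 15 mg/kg mefloquine hydrochloride in 7:3 Tween 80/ethanol diluted with water. Blood parasitemia was read on day 3 post-infection as % suppression versus untreated infected mice. Four mice per group.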

Plasmodium berghei [3] = assay: Antimalarial activity against Plasmodium berghei ANKA infected in C57BL/6J mouse assessed as increase of host survival days at 5 mg/kg, po administered after 24 hrs post infection in presence of 15 mg/kg of mefloquine hydrochloride (reference value: 6.5 days)
Plasmodium berghei [4] = assay: Antimalarial activity against Plasmodium berghei ANKA infected in C57BL/6J mouse assessed as decrease of parasitemia level at 15 mg/kg, po administered after 24 hrs post infection measured after 3 days relative to control; design: scale not given: the % may be the effect or the level left
Summary of the method: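 Male C57BL/6J mice, 5 weeks old and about 20 g, were infected with P. berghei ANKA at 2 × 10⁷ parasitized erythrocytes. At 24 h post-infection, 4 mice per group received a single oral 200 μL dose in 7:3 Tween 80/ethanol diluted in deionized water. The dose was trioxane 5 mg/kg with mefloquine hydrochloride 15 mg/kg. Parasitemia suppression was read on day 3 versus untreated infected mice.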

Plasmodium berghei [5] = assay: Antimalarial activity against Plasmodium berghei ANKA infected in C57BL/6J mouse assessed as increase of host survival days at 15 mg/kg, po administered after 24 hrs post infection (reference value: 6.5 days)

SMILES | Activity (Plasmodium berghei [1]) | Activity (Plasmodium berghei [2]) | Survival (Plasmodium berghei [3]) | Activity (Plasmodium berghei [4]) | Survival (Plasmodium berghei [5])
C[C@H]1[C@@H]([C@H](C[C@H]2O[C@@H]3O[C@@]4(C)CC[C@H]5[C@H](C)CC[C@@H]([C@H]2C)[C@@]35OO4)OC(=O)Nc2ccc(F)c(Cl)c2)O[C@@H]2O[C@@]3(C)CC[C@H]4[C@H](C)CC[C@@H]1[C@@]24OO3 | 8% | >99.9% | 24.8 days | – | –
C[C@H]1[C@@H]([C@H](C[C@H]2O[C@@H]3O[C@@]4(C)CC[C@H]5[C@H](C)CC[C@@H]([C@H]2C)[C@@]35OO4)OC(=O)Nc2ccc(C(F)(F)F)cc2)O[C@@H]2O[C@@]3(C)CC[C@H]4[C@H](C)CC[C@@H]1[C@@]24OO3 | – | >99.9% | 10.8 days | – | –
C[C@H]1[C@@H]([C@H](C[C@H]2O[C@@H]3O[C@@]4(C)CC[C@H]5[C@H](C)CC[C@@H]([C@H]2C)[C@@]35OO4)OC(=O)Nc2ccc(F)cc2)O[C@@H]2O[C@@]3(C)CC[C@H]4[C@H](C)CC[C@@H]1[C@@]24OO3 | – | >99.9% | 18.8 days | – | –
C[C@H]1[C@@H]([C@H](C[C@H]2O[C@@H]3O[C@@]4(C)CC[C@H]5[C@H](C)CC[C@@H]([C@H]2C)[C@@]35OO4)OC(=O)Nc2ccc(Br)cc2)O[C@@H]2O[C@@]3(C)CC[C@H]4[C@H](C)CC[C@@H]1[C@@]24OO3 | – | >99.9% | 12.5 days | – | –
C[C@H]1[C@@H]([C@H](C[C@H]2O[C@@H]3O[C@@]4(C)CC[C@H]5[C@H](C)CC[C@@H]([C@H]2C)[C@@]35OO4)OC(=O)Nc2cccc(F)c2)O[C@@H]2O[C@@]3(C)CC[C@H]4[C@H](C)CC[C@@H]1[C@@]24OO3 | – | >99.9% | 20.3 days | – | –
C[C@H]1[C@@H]([C@H](C[C@H]2O[C@@H]3O[C@@]4(C)CC[C@H]5[C@H](C)CC[C@@H]([C@H]2C)[C@@]35OO4)OC(=O)Nc2cccc(Cl)c2)O[C@@H]2O[C@@]3(C)CC[C@H]4[C@H](C)CC[C@@H]1[C@@]24OO3 | 8% | >99.9% | 26.8 days | – | –
C[C@H]1[C@@H]([C@H](C[C@H]2O[C@@H]3O[C@@]4(C)CC[C@H]5[C@H](C)CC[C@@H]([C@H]2C)[C@@]35OO4)OC(=O)Nc2cc(F)cc(F)c2)O[C@@H]2O[C@@]3(C)CC[C@H]4[C@H](C)CC[C@@H]1[C@@]24OO3 | – | >99.9% | 21.8 days | – | –
Cc1cc(NC(=O)O[C@@H](C[C@H]2O[C@@H]3O[C@@]4(C)CC[C@H]5[C@H](C)CC[C@@H]([C@H]2C)[C@@]35OO4)[C@H]2O[C@@H]3O[C@@]4(C)CC[C@H]5[C@H](C)CC[C@@H]([C@H]2C)[C@@]35OO4)ccc1F | – | >99.9% | 13.5 days | – | –
OC(c1cc(C(F)(F)F)nc2c(C(F)(F)F)cccc12)C1CCCCN1 (configuration not stated) [MEFLOQUINE] | – | – | – | >99.9% | 20.3 days
C[C@H]1[C@@H]([C@H](C[C@H]2O[C@@H]3O[C@@]4(C)CC[C@H]5[C@H](C)CC[C@@H]([C@H]2C)[C@@]35OO4)OC(=O)Nc2cccc(C(F)(F)F)c2)O[C@@H]2O[C@@]3(C)CC[C@H]4[C@H](C)CC[C@@H]1[C@@]24OO3 | – | >99.9% | 18 days | – | –
C[C@H]1[C@@H]([C@@H](O)C[C@H]2O[C@@H]3O[C@@]4(C)CC[C@H]5[C@H](C)CC[C@@H]([C@H]2C)[C@@]35OO4)O[C@@H]2O[C@@]3(C)CC[C@H]4[C@H](C)CC[C@@H]1[C@@]24OO3 | – | >99.9% | 25 days | – | –
C[C@H]1[C@@H]([C@H](C[C@H]2O[C@@H]3O[C@@]4(C)CC[C@H]5[C@H](C)CC[C@@H]([C@H]2C)[C@@]35OO4)OC(=O)Nc2ccc(F)c(F)c2)O[C@@H]2O[C@@]3(C)CC[C@H]4[C@H](C)CC[C@@H]1[C@@]24OO3 | 8% | >99.9% | 25.5 days | – | –
C[C@H]1[C@@H]([C@H](C[C@H]2O[C@@H]3O[C@@]4(C)CC[C@H]5[C@H](C)CC[C@@H]([C@H]2C)[C@@]35OO4)OC(=O)Nc2ccc([N+](=O)[O-])cc2)O[C@@H]2O[C@@]3(C)CC[C@H]4[C@H](C)CC[C@@H]1[C@@]24OO3 | – | >99.9% | 22 days | – | –
C[C@H]1[C@@H]([C@H](C[C@H]2O[C@@H]3O[C@@]4(C)CC[C@H]5[C@H](C)CC[C@@H]([C@H]2C)[C@@]35OO4)OC(=O)Nc2ccc(C#N)cc2)O[C@@H]2O[C@@]3(C)CC[C@H]4[C@H](C)CC[C@@H]1[C@@]24OO3 | – | >99.9% | 17.8 days | – | –
C[C@H]1[C@@H]([C@H](O)C[C@H]2O[C@@H]3O[C@@]4(C)CC[C@H]5[C@H](C)CC[C@@H]([C@H]2C)[C@@]35OO4)O[C@@H]2O[C@@]3(C)CC[C@H]4[C@H](C)CC[C@@H]1[C@@]24OO3 | – | >99.9% | 24.8 days | – | –
C[C@H]1[C@@H]([C@H](C[C@H]2O[C@@H]3O[C@@]4(C)CC[C@H]5[C@H](C)CC[C@@H]([C@H]2C)[C@@]35OO4)OC(=O)Nc2ccccc2)O[C@@H]2O[C@@]3(C)CC[C@H]4[C@H](C)CC[C@@H]1[C@@]24OO3 | – | >99.9% | 17 days | – | –
C[C@H]1[C@@H]([C@H](C[C@H]2O[C@@H]3O[C@@]4(C)CC[C@H]5[C@H](C)CC[C@@H]([C@H]2C)[C@@]35OO4)OC(=O)Nc2ccc(Cl)cc2)O[C@@H]2O[C@@]3(C)CC[C@H]4[C@H](C)CC[C@@H]1[C@@]24OO3 | – | >99.9% | 18.3 days | – | –
